What was measured:
[1] = Cytotoxicity against human Raji cells assessed as cell viability at 10 molar ratio after 48 hrs by trypan blue staining method; type: cell-based; details: read-out: Activity
In short: (§1)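 Raji cells (EBV genome-carrying, Burkitt's lymphoma) grown in RPMI-1640 with 10% FBS; incubated 48 h at 37 °C with 4 mM n-butyric acid, 32 pM TPA and test compound in DMSO at stated compound/TPA molar ratio; viability determined by Trypan blue staining.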

Raji [2] = test: Inhibition of TPA-induced EBV-early antigen activation in human Raji cells assessed as EA induction at 1000 molar ratio after 48 hrs relative to TPA; type: cell-based; set-up: scale not given: the % may be the effect or the level left; details: human gammaherpesvirus 4
In short: (§2)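 Raji cells (virus non-producer, spontaneous EA activation <0.1%) incubated 48 h at 37 °C with 4 mM n-butyric acid plus 32 pM TPA and compound in DMSO; smears stained by indirect immunofluorescence with NPC patient EBV-EA-positive serum, ≥500 cells counted; EA-positive cells expressed relative to butyrate+TPA control (100%); triplicates; IC50 as mol ratio to 32 pmol TPA.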

Raji [3] = test: Inhibition of TPA-induced EBV-early antigen activation in human Raji cells assessed as EA induction at 500 molar ratio after 48 hrs relative to TPA; type: cell-based; set-up: scale not given: the % may be the effect or the level left; details: human gammaherpesvirus 4; in short: as §2
[4] = Inhibition of TPA-induced EBV-early antigen activation in human Raji cells assessed as EA induction after 48 hrs relative to TPA; type: cell-based, human gammaherpesvirus 4; in short: as §2
[5] = Cytotoxicity against human Raji cells assessed as cell viability at 1000 molar ratio after 48 hrs by trypan blue staining method; type: cell-based; details: read-out: Activity; in short: as §1
[6] = Cytotoxicity against human Raji cells assessed as cell viability at 500 molar ratio after 48 hrs by trypan blue staining method; type: cell-based; details: read-out: Activity; in short: as §1
[7] = Cytotoxicity against human Raji cells assessed as cell viability at 100 molar ratio after 48 hrs by trypan blue staining method; type: cell-based; details: read-out: Activity; in short: as §1
Raji [8] = test: Inhibition of TPA-induced EBV-early antigen activation in human Raji cells assessed as EA induction at 10 molar ratio after 48 hrs relative to TPA; type: cell-based; set-up: scale not given: the % may be the effect or the level left; details: human gammaherpesvirus 4; in short: as §2
Raji [9] = test: Inhibition of TPA-induced EBV-early antigen activation in human Raji cells assessed as EA induction at 100 molar ratio after 48 hrs relative to TPA; type: cell-based; set-up: scale not given: the % may be the effect or the level left; details: human gammaherpesvirus 4; in short: as §2

| Compound | viability at 48 h, 10 molar ratio [1] [%] | Activity (Raji [2]) [%] | Activity (Raji [3]) [%] | IC50 [4] [molar ratio] | viability at 48 h, 1000 molar ratio [5] [%] | viability at 48 h, 500 molar ratio [6] [%] | viability at 48 h, 100 molar ratio [7] [%] | Activity (Raji [8]) [%] | Activity (Raji [9]) [%] |
| --- | --- | --- | --- | --- | --- | --- | --- | --- | --- |
| C=C(C)[C@@H]1CC[C@]2(C(=O)O)CC[C@]3(C)[C@H](CC[C@@H]4[C@@]5(C)CC[C@H](O)C(C)(C)[C@@H]5CC[C@]43C)[C@@H]12 [BETULINIC ACID] | > 80 | 7.9 | 37.2 | 403 | 60 | > 80 | > 80 | 100 | 75.1 |
| C=C(C)[C@@H]1CC[C@]2(C(=O)O)CC[C@]3(C)[C@H](CC[C@@H]4[C@@]5(C)CC[C@H](OC(=O)CCCCCCC/C=C\C/C=C\C/C=C\CC)C(C)(C)[C@@H]5CC[C@]43C)[C@@H]12 | > 80 | 10.9 | 43.3 | 445 | 60 | > 80 | > 80 | 97 | 77.8 |
| C=C(C)[C@@H]1CC[C@]2(C(=O)O)CC[C@]3(C)[C@H](CC[C@@H]4[C@@]5(C)CC[C@H](OC(=O)C[C@H](C)CO)C(C)(C)[C@@H]5CC[C@]43C)[C@@H]12 | > 80 | 0 | 29.3 | 303 | 70 | > 80 | > 80 | 93.1 | 70.1 |
| C=C(C)[C@@H]1CC[C@]2(C(=O)O)CC[C@]3(C)[C@H](CC[C@@H]4[C@@]5(C)CC[C@H](OC(=O)CCCCCCC/C=C\CCCCCCCC)C(C)(C)[C@@H]5CC[C@]43C)[C@@H]12 | > 80 | 4.8 | 33.7 | 344 | 60 | > 80 | > 80 | 92.5 | 72.4 |
| C=C(C)[C@@H]1CC[C@]2(C(=O)O)CC[C@]3(C)[C@H](CC[C@@H]4[C@@]5(C)CC[C@H](OC(=O)/C=C/C)C(C)(C)[C@@H]5CC[C@]43C)[C@@H]12 | > 80 | 0 | 26.2 | 299 | 70 | > 80 | > 80 | 91.6 | 66.7 |
| C=C(C)[C@@H]1CC[C@]2(C(=O)O)CC[C@]3(C)[C@H](CC[C@@H]4[C@@]5(C)CC[C@H](OC(=O)C=C(C)C)C(C)(C)[C@@H]5CC[C@]43C)[C@@H]12 | > 80 | 0 | 23.5 | 285 | 70 | > 80 | > 80 | 88.7 | 62.5 |
| C=C(C)[C@@H]1CC[C@]2(C(=O)O)CC[C@]3(C)[C@H](CC[C@@H]4[C@@]5(C)CC[C@H](OC(=O)CC/C=C\C/C=C\C/C=C\C/C=C\C/C=C\C/C=C\CC)C(C)(C)[C@@H]5CC[C@]43C)[C@@H]12 | > 80 | 17 | 53.8 | 546 | 60 | > 80 | > 80 | 100 | 83.2 |
| C=C(C)[C@@H]1CC[C@]2(C(=O)O)CC[C@]3(C)[C@H](CC[C@@H]4[C@@]5(C)CC[C@H](OC(=O)C[C@H](C)C(=O)O)C(C)(C)[C@@H]5CC[C@]43C)[C@@H]12 | > 80 | 0 | 31.5 | 308 | 60 | > 80 | > 80 | 94.2 | 71 |
| C=C(C)[C@@H]1CC[C@]2(C(=O)O)CC[C@]3(C)[C@H](CC[C@@H]4[C@@]5(C)[C@@H](C(=O)O)[C@H](OC(=O)CC(C)(C)C(=O)O)C(C)(C)[C@@H]5CC[C@]43C)[C@@H]12 | > 80 | 5.1 | 35 | 349 | 60 | > 80 | > 80 | 93.8 | 72 |
| C=C(C)[C@@H]1CC[C@]2(C(=O)O)CC[C@]3(C)[C@H](CC[C@@H]4[C@@]5(C)CC[C@H](OC(=O)CCC/C=C\C/C=C\C/C=C\C/C=C\CCCCC)C(C)(C)[C@@H]5CC[C@]43C)[C@@H]12 | > 80 | 12.3 | 46.1 | 482 | 60 | > 80 | > 80 | 100 | 79 |
| C=C(C)[C@@H]1CC[C@]2(C(=O)O)CC[C@]3(C)[C@H](CC[C@@H]4[C@@]5(C)CC[C@H](OC(=O)CC(C)(C)C(=O)O)C(C)(C)[C@@H]5CC[C@]43C)[C@@H]12 [BEVIRIMAT] | > 80 | 6.1 | 36.1 | 396 | 60 | > 80 | > 80 | – | 74.2 |
| C=C(C)[C@@H]1CC[C@]2(C(=O)O)CC[C@]3(C)[C@H](CC[C@@H]4[C@@]5(C)CC[C@H](OC(=O)C[C@@H](C)C(=O)O)C(C)(C)[C@@H]5CC[C@]43C)[C@@H]12 | > 80 | 0 | 31.8 | 309 | 60 | > 80 | > 80 | 94.7 | 71.2 |
| C=C(C)[C@@H]1CC[C@]2(C(=O)O)CC[C@]3(C)[C@H](CC[C@@H]4[C@@]5(C)[C@@H](C(=O)O)[C@H](O)C(C)(C)[C@@H]5CC[C@]43C)[C@@H]12 [CEANOTHIC ACID] | > 80 | 8.5 | 35.7 | 400 | 60 | > 80 | > 80 | 100 | 72.1 |
| COc1cc(/C=C/C(=O)CC(=O)/C=C/c2ccc(O)c(OC)c2)ccc1O [CURCUMIN] | > 80 | 0 | 22.8 | 341 | 60 | > 80 | > 80 | 100 | 81.7 |

Reference: ChEMBL document CHEMBL1137008, “Cancer preventive agents 9. Betulinic acid derivatives as potent cancer chemopreventive agents” (Bioorg Med Chem Lett, 2009)
